Measurements collected from several papers.
Compare with care: the assays were run in different laboratories.
MTNR1A: Melatonin receptor type 1A (MTNR1A, Homo sapiens, UniProt P48039)
murC: UDP-N-acetylmuramate--L-alanine ligase (murC, Escherichia coli K-12, UniProt P17952)
BMP2K: BMP-2-inducible protein kinase (BMP2K, Homo sapiens, UniProt Q9NSY1)
Grm1: Metabotropic glutamate receptor 1 (Grm1, Rattus norvegicus, UniProt P23385)
BRWD3: BRWD3 (Homo sapiens, UniProt Q6RI45)

COc1ccc2[nH]cc(CCNC(C)=O)c2c1I
Emax (MTNR1A; cAMP, agonist, TR-FRET; CHO-K1; 20 min): 90%

Cc1ccc(C(=O)Nc2ccc(CN3CCN(C)CC3)c(C(F)(F)F)c2)cc1C#Cc1cnc2cccnn12
remaining signal (Serine/threonine-protein kinase MRCK gamma (CDC42BPG, Homo sapiens, UniProt Q6DT37); cell-free assay; 23.5 nM): 100%

Nc1ncnc2occ(-c3ccc(NC(=O)Nc4cc(C(F)(F)F)ccc4F)cc3)c12
remaining signal (Receptor-type tyrosine-protein kinase FLT3 (FLT3, Homo sapiens, UniProt P36888, ITD); cell-free assay, inhibitor; 20 µM): 0.1%

O=C(Nc1ccc(C=NNS(=O)(=O)c2ccc3ccccc3c2)cc1)c1ccccc1Br
remaining activity (murC; enzyme activity, inhibitor, absorbance; 100 µM): 41%

COc1cc(I)c2[nH]cc(CCNC(C)=O)c2c1
Emax (MTNR1A; GTPγS binding, agonist, radiometric; cell membranes): 39%

N#Cc1ccc(COc2ccccc2C=NNS(=O)(=O)c2ccc3ccccc3c2)cc1
remaining activity (murC; enzyme activity, inhibitor, absorbance; 100 µM): 36%

CCCOc1ccc(OC)c(F)c1C(=O)c1ccc(C(=O)N[C@@H]2CNC[C@H]2NC(=O)c2ccc3[nH]ncc3c2)cc1
remaining activity (Rho-associated protein kinase 2 (ROCK2, Homo sapiens, UniProt O75116); enzyme activity, inhibitor; 10 µM): 3%

Cc1nn(CC(F)(F)F)cc1Nc1ncc(Br)c(NCc2ccc(S(N)(=O)=O)cc2)n1
remaining activity (BMP2K; enzyme activity, inhibitor, radiometric; 1 µM): 30%

O=C(Nc1ccc(C=NNS(=O)(=O)c2ccc3ccccc3c2)cc1)c1ccccc1
remaining activity (murC; enzyme activity, inhibitor, absorbance; 100 µM): 97%

Cc1cccnc1C(=O)Nc1ccc(N2C(=O)c3cccc(Cl)c3C2=O)c(Cl)c1
Emax (Grm1; calcium signal, positive allosteric modulator; T-REx-293): 118%

N#Cc1ccc(COc2ccccc2C=NNS(=O)(=O)Cc2ccccc2F)cc1
remaining activity (murC; enzyme activity, inhibitor, absorbance; 100 µM): 59%

c1cc(CN2CCOCC2)cc(Nc2ncc(C3CC3)c(NCCc3c[nH]cn3)n2)c1
remaining activity (BMP2K; enzyme activity, inhibitor, radiometric; 1 µM): 18%

C[S+]([O-])c1ccc(-c2nc(-c3ccncc3)c(-c3ccc(F)cc3)[nH]2)cc1 (centres unmarked)
ΔTm (BRWD3; thermal stability, DSF; 10 µM): 0.55 °C

O=C(NCCCNc1nc(Nc2cccc(NC(=O)N3CCCC3)c2)ncc1C1CC1)C1CCC1
remaining activity (BMP2K; enzyme activity, inhibitor, radiometric; 1 µM): 8%

Cc1cc(NC(=O)c2cccc3cc(-c4cccc5[nH]nc(N)c45)ccc23)ccc1F
activity vs control (MAPK/MAK/MRK overlapping kinase (MOK, Homo sapiens, UniProt Q9UQ07); enzyme activity, inhibitor; 0.1 µM): 95%

Cc1nn(CC(F)(F)F)cc1Nc1ncc(C2CC2)c(NCCc2c[nH]cn2)n1
remaining activity (BMP2K; enzyme activity, inhibitor, radiometric; 1 µM): 96%

Cc1cnc(Nc2ccc(OCCN3CCCC3)cc2)nc1Nc1cccc(S(=O)(=O)NC(C)(C)C)c1
ΔTm (BRWD3; thermal stability, DSF; 10 µM): 0.58 °C

COc1ccc2ncn(CCNC(C)=O)c2c1
Emax (MTNR1A; β-arrestin recruitment, agonist; CHO-K1; 90 min): 92%

O=[N+]([O-])c1cccc(COc2ccccc2C=NNS(=O)(=O)c2ccc3ccccc3c2)c1
remaining activity (murC; enzyme activity, inhibitor, absorbance; 50 µM): 65%

NS(=O)(=O)c1ccc(CNc2ccnc(Nc3cccc(NC(=O)N4CCCC4)c3)n2)cc1
remaining activity (BMP2K; enzyme activity, inhibitor, radiometric; 1 µM): 80%

COc1cc2c(CCNC(C)=O)c[nH]c2cc1I
Emax (MTNR1A; cAMP, agonist, TR-FRET; CHO-K1; 20 min): 98%

O=C(Nc1cccc(Nc2ncc(Br)c(NCCc3cnc[nH]3)n2)c1)N1CCCC1
remaining activity (BMP2K; enzyme activity, inhibitor, radiometric; 1 µM): 2%

CCc1ccc2scc(CCNC(C)=O)c2c1
Emax (MTNR1A; β-arrestin recruitment, agonist; CHO-K1; 90 min): 75%

Cc1cc2c(cc1N1C(=O)c3cccc4c(Cl)ccc(c34)C1=O)n(C)c(=O)n2C
ΔTm (BRWD3; thermal stability, DSF; 10 µM): -0.5 °C

FC(F)(F)Oc1cccc(-c2cnc3ccc(-c4ccncc4)nn23)c1
activity vs control (Serine/threonine-protein kinase SIK3 (SIK3, Homo sapiens, UniProt Q9Y2K2); enzyme activity, inhibitor, radiometric; 1 µM): 93%

COc1ccc2cccc(CCNC(C)=O)c2c1
Emax (MTNR1A; β-arrestin recruitment, agonist; CHO-K1; 90 min): 96%

Cc1cccnc1C(=O)Nc1ccc(N2C(=O)c3ccccc3C2=O)c(Cl)c1
Emax (Grm1; calcium signal, positive allosteric modulator; T-REx-293): 109%

O=C(NCCCNc1nc(Nc2cccc(CN3CCOCC3)c2)ncc1C1CC1)C1CCC1
remaining activity (BMP2K; enzyme activity, inhibitor, radiometric; 1 µM): 3%

COc1cc2c(CCNC(C)=O)c(I)[nH]c2cc1[N+](=O)[O-]
Emax (MTNR1A; GTPγS binding, agonist, radiometric; cell membranes): 72%
